Reference: ChEMBL document CHEMBL4196129, “Structural Optimization and Characterization of Potent Analgesic Macrocyclic Analogues of Neurotensin (8-13)” (J Med Chem, 2018)
Activity calls are given as the source filed them. No cut-off for these calls is given here. Starred links: 1 amine or outer side, 2 acyl side, 3 side chain; linkers in the order of their positions; H or OH if unused. Positions of bridges follow the written chain, without caps; N, C: chain ends. Non-standard residues stand in square brackets, D forms with d. Residues, ends and D or L forms follow the SMILES beside them. *: point of attachment. X6 = C=CCc1cc(C[C@H](N[*:1])C(=O)[*:2])ccc1O; NMeR = CN[C@@H](CCCNC(=N)N)C(=O)O; X7 = C=CCCCCCCC(=O)*

Legend:
[1] = biological target: T1, Neurotensin receptor type 1 (Homo sapiens, UniProt P30989); experiment: Displacement of [125I]Tyr3-neurotensin from human NTS1 receptor expressed in CHOK1 cell membranes after 60 mins by gamma counting analysis
T1 sequence (P30989 whole entry): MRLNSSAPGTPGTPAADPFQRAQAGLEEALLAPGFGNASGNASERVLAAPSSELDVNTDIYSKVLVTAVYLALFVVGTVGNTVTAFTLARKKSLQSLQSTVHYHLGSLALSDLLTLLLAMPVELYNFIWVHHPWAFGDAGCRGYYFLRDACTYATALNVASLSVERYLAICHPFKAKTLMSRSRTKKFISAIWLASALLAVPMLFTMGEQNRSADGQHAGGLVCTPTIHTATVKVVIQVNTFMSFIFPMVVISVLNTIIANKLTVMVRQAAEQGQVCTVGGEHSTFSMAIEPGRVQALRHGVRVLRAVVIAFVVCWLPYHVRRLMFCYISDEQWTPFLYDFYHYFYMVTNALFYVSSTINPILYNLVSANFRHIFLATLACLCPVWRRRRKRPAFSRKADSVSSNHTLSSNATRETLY

[2] = Half life in rat plasma by UPLC-MS analysis; type: ADME, cell-free
How it was run: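 Quenched with acetonitrile/ethanol (1:1) plus 0.5% nicotinamide, centrifuged and filtered. Parent peptide measured by UPLC-MS; half-life from a one-phase decay fit.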

[3] = biological target: T1, Neurotensin receptor type 1; experiment: Agonist activity at GFP10/beta-arrestin1-Rluc2 fused human NTS1 expressed in CHO-K1 cell membranes assessed as beta-arrestin1 recruitment after 20 mins by BRET assay; type: functional, cell-based
[4] = biological target: T1, Neurotensin receptor type 1; experiment: Agonist activity at Galpha13-Rluc2/Gbeta1/GFP10-Ggamma1 fused human NTS1 expressed in CHO-K1 cell membranes assessed as Galpha13 activation after 5 mins by BRET assay; type: functional, cell-based
[5] = biological target: T1, Neurotensin receptor type 1; experiment: Displacement of [3H]-neurotensin from NTS1 receptor (unknown origin) after 20 mins by liquid scintillation counting analysis
Rattus norvegicus [6] = experiment: Induction of hypothermia in Sprague-Dawley rat assessed as reduction in body temperature at 30 ug/kg, it after 60 mins; type: functional, organism-based
How it was run: (§1)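 Rectal thermistor temperature in adult Sprague-Dawley rats acclimatized 5 min/day for 3 days. Baseline taken, then readings every 10 min to 60 min after intrathecal dosing in 0.9% saline, at 0.3, 1, 3, 10 and 30 µg/kg for the dose-response series. Single-dose comparisons at 30 µg/kg read only at 60 min. Change from baseline per animal; AUC per dose used for ED50.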

Rattus norvegicus [7] = experiment: Analgesic activity in formalin-induced Sprague-Dawley rat pain model assessed as inhibition of nociceptive response in right hind paw at 30 ug/kg, it measured for 21 to 60 mins; type: functional, organism-based
How it was run: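 Male Sprague-Dawley rats dosed intrathecally at 30 µg/kg in 0.9% saline; 5 min later, 50 µl of 2% formaldehyde given into the right hind paw plantar surface. Weighted pain score (0-3) recorded per 3-min block over 60 min. Acute phase 0-9 min, inflammatory phase 21-60 min.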

Rattus norvegicus [8] = experiment: Hypotensive activity in Sprague-Dawley rat assessed as reduction in arterial blood pressure in third phase at 0.01 mg/kg, iv measured every second up to 900 secs; type: functional, organism-based
How it was run: (§2)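 Sprague-Dawley rats anesthetized with ketamine/xylazine (87:13 mg/kg, i.m.) on a heated pad. Compound given i.v. via jugular vein catheter at 0.01 mg/kg (1 mL/kg over 5-10 s); saline as control. Arterial pressure recorded each second for 900 s. Change in mean arterial pressure taken from basal level; n=3-5 rats.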

Rattus norvegicus [9] = experiment: Hypotensive activity in Sprague-Dawley rat assessed as reduction in arterial blood pressure in first phase at 0.01 mg/kg, iv measured every second up to 900 secs
[10] = biological target: T1, Neurotensin receptor type 1; experiment: Displacement of [125I]Tyr3-neurotensin from human NTS1 receptor (end Leu 194 residues) expressed in CHO cells; type: cell-based
How it was run: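 Membranes from CHO-K1 cells stably expressing hNTS1 (15 µg) incubated with 45 pM 125I-[Tyr3]-NT in 50 mM Tris-HCl pH 7.5, 0.2% BSA. Analogue at 10^-11 to 10^-4 M for 60 min at 25°C, then filtration and gamma counting. Nonspecific binding defined with 10^-5 M NT(8-13).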

[11] = biological target: T1, Neurotensin receptor type 1; experiment: Agonist activity at Galphaq-Rluc2/Gbeta1/GFP10-Ggamma1 fused human NTS1 expressed in CHO-K1 cell membranes assessed as Galphaq activation after 5 mins by BRET assay; type: functional, cell-based
[12] = biological target: T1, Neurotensin receptor type 1; experiment: Agonist activity at GFP10/beta-arrestin2-Rluc2 fused human NTS1 expressed in CHO-K1 cell membranes assessed as beta-arrestin2 recruitment after 20 mins by BRET assay; type: functional, cell-based
Rattus norvegicus [13] = experiment: Hypotensive activity in Sprague-Dawley rat assessed as reduction in arterial blood pressure in first phase at 0.01 mg/kg, iv measured every second up to 900 secs; type: functional; how it was run: as §2
Rattus norvegicus [14] = experiment: Analgesic activity in Sprague-Dawley rat assessed as increase in tail withdrawal latency at 30 ug/kg, it measured at 10 mins post injection by tail flick test relative to control; type: functional
How it was run: (§3)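 Adult male Sprague-Dawley rats (225-300 g), acclimatized 5 min/day for 3 days. Baseline tail-flick latency taken before injection. Dosing under light isoflurane anesthesia, intrathecal at L5-L6, compound in 0.9% saline; saline alone as control. Latency to heat (light beam) read every 10 min up to 60 min. %MPE taken at 10 min post-injection.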

Rattus norvegicus [15] = experiment: Analgesic activity in Sprague-Dawley rat assessed as increase in tail withdrawal latency at 30 ug/kg, it measured every 10 mins up to 60 mins by tail flick test; type: functional, organism-based; how it was run: as §3
Rattus norvegicus [16] = experiment: Analgesic activity in it dosed Sprague-Dawley rat assessed as increase in tail withdrawal latency measured every 10 mins up to 60 mins by tail flick test; type: functional; how it was run: as §3
Rattus norvegicus [17] = experiment: Analgesic activity in Sprague-Dawley rat assessed as increase in tail withdrawal latency at 10 ug/kg, it measured every 10 mins up to 60 mins by tail flick test; type: functional, organism-based; how it was run: as §3
Rattus norvegicus [18] = experiment: Induction of hypothermia in Sprague-Dawley rat assessed as reduction in body temperature at 0.3 to 30 ug/kg, it after 60 mins; type: functional, organism-based; how it was run: as §1
Rattus norvegicus [19] = experiment: Analgesic activity in Sprague-Dawley rat assessed as increase in tail withdrawal latency at 1 ug/kg, it measured every 10 mins up to 60 mins by tail flick test; type: functional, organism-based; how it was run: as §3
Rattus norvegicus [20] = experiment: Induction of hypothermia in it dosed Sprague-Dawley rat assessed as reduction in body temperature measured every 10 mins up to 60 mins; type: functional; how it was run: as §1

## C=CCCCCCCC(=O)N[C@@H](CCCCN)C(=O)N1CCC[C@H]1C(=O)N[C@@H](Cc1ccc(O)c(CC=C)c1)C(=O)N[C@H](C(=O)N[C@@H](CC(C)C)C(=O)O)[C@@H](C)CC (X7-KP[X6]IL-OH)
[1]
  Ki: > 10000 nM

## CC[C@H](C)[C@H](NC(=O)[C@@H]1Cc2ccc(O)c(c2)CC=CCNCCCCCC(=O)N[C@@H](CCCCN)C(=O)N2CCC[C@H]2C(=O)N1)C(=O)N[C@@H](CC(C)C)C(=O)O
[2]
  half-life: 1440 min
[3]
  EC50: 96 nM
[1]
  Ki: 656 nM

## CC[C@H](C)[C@H](NC(=O)[C@@H]1Cc2ccc(O)c(c2)CC=CCCCCCCC(=O)N[C@@H](CCCCN)C(=O)N2CCC[C@H]2C(=O)N1)C(=O)N[C@@H](CC(C)C)C(=O)O
[3]; cho-k1
  EC50: 1500 nM
[4]; cho-k1
  EC50: 433 nM
[1]
  Ki: 5600 nM

## CC(C)C[C@H](NC(=O)[C@@H]1CCC(=O)NCC(=O)N(C)[C@@H](CCCNC(=N)N)C(=O)N[C@@H](CCCCN)C(=O)N2CCC[C@H]2C(=O)N[C@@H](Cc2c[nH]c3ccccc23)C(=O)N1)C(=O)O (G[NMeR]KPWEL-OH; lactam N-6)
[5]
  Ki: 3500 nM

## CC[C@H](C)[C@H](NC(=O)[C@@H]1Cc2ccc(O)c(c2)CC=CCN(S(=O)(=O)c2ccccc2[N+](=O)[O-])CCCC[C@H](N)C(=O)N[C@@H](CCCCN)C(=O)N2CCC[C@H]2C(=O)N1)C(=O)N[C@@H](CC(C)C)C(=O)O
[2]
  half-life: 84 min

## CC[C@H](C)[C@H](NC(=O)[C@@H]1Cc2ccc(O)c(c2)CC=CCNCC[C@H](N)C(=O)N[C@@H](CCCCN)C(=O)N2CCC[C@H]2C(=O)N1)C(=O)N[C@@H](CC(C)C)C(=O)O
[2]
  half-life: 150 min

## CCOC(=O)[C@H](CC(C)C)NC(=O)[C@@H](NC(=O)[C@H](Cc1c[nH]c2ccccc12)NC(=O)[C@H]1CCCN1C(=O)[C@H](CCCCN)NC(=O)[C@@H](N)CCCCN)C(C)(C)C
Rattus norvegicus [6]
  deltaT: 2 °C
Rattus norvegicus [7]
  Activity: Active
Rattus norvegicus [8]
  Activity: Active
Rattus norvegicus [9]
  Activity: Active

## CC[C@H](C)[C@H](NC(=O)[C@@H]1Cc2ccc(O)c(c2)CC=CCCCNCCCC[C@H](N)C(=O)N[C@@H](CCCCN)C(=O)N2CCC[C@H]2C(=O)N1)C(=O)N[C@@H](CC(C)C)C(=O)O
[2]
  half-life: 18 min

## CCOC(=O)[C@H](CC(C)C)NC(=O)[C@@H](NC(=O)[C@H](Cc1c[nH]c2ccccc12)NC(=O)[C@@H]1CCCN1C(=O)[C@H](CCCCN)NC(=O)[C@@H](N)CCCCN)C(C)(C)C [listing 1 of 2 here]
[1]
  Ki: 159 nM

## CC[C@H](C)[C@H](NC(=O)[C@@H]1Cc2ccc(cc2)OCCCCCC(=O)N[C@@H](CCCNC(=N)N)C(=O)N2CCC[C@H]2C(=O)N1)C(=O)N[C@@H](CC(C)C)C(=O)O
[10]
  Ki: 450 nM

## CC[C@H](C)[C@H](NC(=O)[C@@H]1Cc2ccc(O)c(c2)CC=CCNCCC[C@H](N)C(=O)N[C@@H](CCCCN)C(=O)N2CCC[C@H]2C(=O)N1)C(=O)N[C@@H](CC(C)C)C(=O)O [listing 1 of 2 here]
[2]
  half-life: 30 to 39 min
[11]
  EC50: 3 nM
[3]
  EC50: 4 nM
[4]
  EC50: 11 nM

## CC[C@H](C)[C@H](NC(=O)[C@@H]1Cc2ccc(O)c(c2)CC=CCCNCCCC[C@H](N)C(=O)N[C@@H](CCCCN)C(=O)N2CCC[C@H]2C(=O)N1)C(=O)N[C@@H](CC(C)C)C(=O)O
[2]
  half-life: 15 min

## C=CCNCCCC[C@H](N)C(=O)N[C@@H](CCCCN)C(=O)N1CCC[C@H]1C(=O)N[C@@H](Cc1ccc(O)c(CC=C)c1)C(=O)N[C@H](C(=O)N[C@@H](CC(C)C)C(=O)O)[C@@H](C)CC
[2]
  half-life: 5 min
[11]
  EC50: 7 nM
[3]
  EC50: 15 nM
[12]
  EC50: 9 nM

## CC[C@H](C)[C@H](NC(=O)[C@@H]1Cc2ccc(O)c(c2)CC=CCCCCCC[C@](C)(N)C(=O)N[C@@H](CCCCN)C(=O)N2CCC[C@H]2C(=O)N1)C(=O)N[C@@H](CC(C)C)C(=O)O [listing 1 of 2 here]
Rattus norvegicus [13]
  Activity: 25 mmHg
Rattus norvegicus [14]
  MPE: 70%

## CC[C@H](C)[C@H](NC(=O)[C@@H]1Cc2ccc(O)c(c2)CC=CCCCCCC[C@](C)(N)C(=O)N[C@@H](CCCCN)C(=O)N2CCC[C@H]2C(=O)N1)C(=O)N[C@@H](CC(C)C)C(=O)O [listing 2 of 2 here]
[2]
  half-life: 1440 min
[12]
  EC50: 28 nM

## CCOC(=O)[C@H](CC(C)C)NC(=O)[C@@H](NC(=O)[C@H](Cc1c[nH]c2ccccc12)NC(=O)[C@@H]1CCCN1C(=O)[C@H](CCCCN)NC(=O)[C@@H](N)CCCCN)C(C)(C)C [listing 2 of 2 here]
Rattus norvegicus [13]
  Activity: 25 mmHg
Rattus norvegicus [14]
  MPE: 75%

## CC[C@H](C)[C@H](NC(=O)[C@H]1Cc2ccc(O)c(c2)CC=CCCCCCC[C@](C)(N)C(=O)N[C@@H](CCCCN)C(=O)N2CCC[C@H]2C(=O)N1)C(=O)N[C@@H](CC(C)C)C(=O)O
Rattus norvegicus [15]
  Activity: Active
Rattus norvegicus [6]
  deltaT: 2 °C
Rattus norvegicus [7]
  Activity: Active
Rattus norvegicus [8]
  Activity: inactive
Rattus norvegicus [9]
  Activity: Active

## CC(C)C[C@H](NC(=O)[C@@H]1CCC(=O)N[C@@H](CCCNC(=N)N)C(=O)N[C@@H](CCCCN)C(=O)N2CCC[C@H]2C(=O)N[C@@H](Cc2c[nH]c3ccccc23)C(=O)N1)C(=O)O (RKPWEL-OH; lactam N-5)
[5]
  Ki: 190 nM

## CC[C@H](C)[C@H](NC(=O)[C@@H]1Cc2ccc(O)c(c2)CC=CCNCCCC[C@@H](N)C(=O)N[C@@H](CCCCN)C(=O)N2CCC[C@H]2C(=O)N1)C(=O)N[C@@H](CC(C)C)C(=O)O
[2]
  half-life: 1440 min

## CC[C@H](C)[C@H](NC(=O)[C@H]1Cc2ccc(O)c(c2)CC=CCNCCC[C@@H](N)C(=O)N[C@@H](CCCCN)C(=O)N2CCC[C@H]2C(=O)N1)C(=O)N[C@@H](CC(C)C)C(=O)O
Rattus norvegicus [16]
  Activity: Dose-dependent effect
Rattus norvegicus [15]
  Activity: Active
Rattus norvegicus [7]
  Activity: Active
Rattus norvegicus [17]
  Activity: Active
Rattus norvegicus [18]
  deltaT: 2 °C
Rattus norvegicus [19]
  Activity: inactive
Rattus norvegicus [20]
  Activity: Dose-dependent effect
Rattus norvegicus [8]
  Activity: inactive
Rattus norvegicus [9]
  Activity: Active

## CC[C@H](C)[C@H](NC(=O)[C@@H]1Cc2ccc(O)c(c2)CC=CCNCCC[C@H](N)C(=O)N[C@@H](CCCCN)C(=O)N2CCC[C@H]2C(=O)N1)C(=O)N[C@@H](CC(C)C)C(=O)O [listing 2 of 2 here]
Rattus norvegicus [16]
  ED50: 4.63 µg/kg
Rattus norvegicus [20]
  ED50: 1.96 µg/kg
Rattus norvegicus [13]
  Activity: 25 mmHg
Rattus norvegicus [14]
  MPE: 50%
